Data as given in ChEMBL document CHEMBL1127442, “Triazolinone biphenylsulfonamide derivatives as orally active angiotensin II antagonists with potent AT1 receptor affinity and enhanced AT2 affinity” (J Med Chem, 1994).

How the values were obtained:
[1] = biological target: T1, Type-2 angiotensin II receptor (Rattus norvegicus, UniProt P35351); test: In vitro inhibitory activity against angiotensin II rat midbrain AT2 receptor using radioligand [125I]-Sar Ile-AII
T1 sequence (P35351 whole entry): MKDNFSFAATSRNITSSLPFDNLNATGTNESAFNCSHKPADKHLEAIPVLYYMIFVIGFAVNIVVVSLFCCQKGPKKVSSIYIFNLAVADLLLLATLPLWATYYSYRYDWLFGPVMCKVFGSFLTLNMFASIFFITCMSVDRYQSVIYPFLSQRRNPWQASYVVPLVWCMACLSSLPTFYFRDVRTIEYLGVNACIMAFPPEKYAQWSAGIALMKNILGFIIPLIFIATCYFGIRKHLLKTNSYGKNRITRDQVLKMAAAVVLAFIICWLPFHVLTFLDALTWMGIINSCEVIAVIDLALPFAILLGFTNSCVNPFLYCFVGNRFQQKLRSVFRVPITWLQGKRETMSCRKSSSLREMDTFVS
In short: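 Dithiothreitol ([…]) was added to the assay mixture to abolish residual AT1 binding. Tubes were run in duplicate, and IC50 came from nonlinear regression of displacement curves.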

[2] = biological target: T2, Type-1 angiotensin II receptor (Oryctolagus cuniculus, UniProt P34976); test: In vitro inhibitory activity against angiotensin II rabbit aorta AT1 receptor using radioligand [125I]-Sar Ile-AII; format: tissue-based
T2 sequence (P34976 whole entry): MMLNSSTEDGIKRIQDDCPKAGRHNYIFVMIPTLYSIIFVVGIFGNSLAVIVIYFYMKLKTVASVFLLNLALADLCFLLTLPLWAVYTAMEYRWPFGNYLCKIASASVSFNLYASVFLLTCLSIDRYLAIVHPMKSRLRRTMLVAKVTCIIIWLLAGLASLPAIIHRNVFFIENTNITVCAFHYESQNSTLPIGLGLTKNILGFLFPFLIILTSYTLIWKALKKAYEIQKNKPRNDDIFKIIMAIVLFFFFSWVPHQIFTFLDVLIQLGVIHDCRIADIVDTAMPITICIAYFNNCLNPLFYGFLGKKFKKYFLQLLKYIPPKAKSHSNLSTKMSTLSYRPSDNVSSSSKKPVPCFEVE

Row | Structure (SMILES) | IC50 [1] [nM] | IC50 [2] [nM]
1 | CCCCc1nn(-c2ccccc2Cl)c(=O)n1Cc1ccc(-c2ccccc2S(=O)(=O)NC(C)=O)cc1 | > 1000 | –
2 | CCCCc1nn(-c2ccccc2C(F)(F)F)c(=O)n1Cc1ccc(-c2ccccc2S(=O)(=O)NC(=O)c2cc(Br)sc2Br)cc1 | 84 | 0.67
3 | CCCCc1nn(-c2ccccc2C(F)(F)F)c(=O)n1Cc1ccc(-c2ccccc2S(=O)(=O)NC(=O)c2cccc(Cl)c2)cc1 | 150 | 2.4
4 | CCCCc1nc(Cl)c(C(=O)O)n1Cc1ccc(-c2ccccc2-c2nn[nH]n2)cc1 [CARBOXYLIC ACID METABOLITE] | > 50000 | –
5 | CCCCc1nn(-c2ccccc2C(F)(F)F)c(=O)n1Cc1ccc(-c2ccccc2S(=O)(=O)NC(=O)CCOC)cc1 | 270 | 2
6 | CCCCc1nn(-c2ccccc2C(F)(F)F)c(=O)n1Cc1ccc(-c2ccccc2S(=O)(=O)NC(=O)c2ccc(C(F)(F)F)cc2)cc1 | 1400 | 3.8
7 | CCCCc1nn(-c2ccccc2C(F)(F)F)c(=O)n1Cc1ccc(-c2ccccc2S(=O)(=O)NC(=O)c2cc3ccccc3o2)cc1.CCOCC | – | 0.17
8 | CCCCc1nn(-c2ccccc2C(F)(F)F)c(=O)n1Cc1ccc(-c2ccccc2S(=O)(=O)NC(=O)c2cc(Cl)sc2Cl)cc1 | 87 | 2.6
9 | CCCCc1nn(-c2ccccc2C(F)(F)F)c(=O)n1Cc1ccc(-c2ccccc2S(=O)(=O)NC(=O)NC(C)(C)C)cc1 | 130 | 2.6
10 | CCCCc1nn(-c2ccccc2C(F)(F)F)c(=O)n1Cc1ccc(-c2ccccc2S(=O)(=O)NC(=O)c2cc3ccccc3s2)cc1 | 430 | 0.31
11 | CCCCc1nn(-c2ccccc2C(F)(F)F)c(=O)n1Cc1ccc(-c2ccccc2S(=O)(=O)NS(=O)(=O)c2ccccc2)cc1 | 2400 | 0.2
12 | CCCCc1nn(-c2ccccc2C(F)(F)F)c(=O)n1Cc1ccc(-c2ccccc2S(=O)(=O)NC(=O)COCC)cc1 | 380 | 0.75
13 | CCCCc1nn(-c2ccccc2Cl)c(=O)n1Cc1ccc(-c2ccccc2S(=O)(=O)NC(C)(C)C)cc1 | 11000 | –
14 | CCCCc1nn(-c2ccccc2C(F)(F)F)c(=O)n1Cc1ccc(-c2ccccc2S(=O)(=O)NC(=O)c2c(C)cccc2C)cc1 | 190 | 5.9
15 | CCCCc1nn(-c2ccccc2C(F)(F)F)c(=O)n1Cc1ccc(-c2ccccc2S(=O)(=O)NC(=O)c2ccsc2)cc1 | 300 | 5
16 | CCCCc1nn(-c2ccccc2C(F)(F)F)c(=O)n1Cc1ccc(-c2ccccc2S(=O)(=O)NC(=O)Cc2ccccc2)cc1 | 240 | 1.6
17 | CCCCc1nn(-c2ccccc2C(F)(F)F)c(=O)n1Cc1ccc(-c2ccccc2S(=O)(=O)NC(=O)c2occ(Cl)c2Cl)cc1 | 25 | 0.19
18 | CCCCc1nn(CC(C)(C)C)c(=O)n1Cc1ccc(-c2ccccc2S(=O)(=O)NC(=O)c2ccccc2)cc1 | 2300 | 3.3
19 | CCCCc1nn(-c2ccccc2C(F)(F)F)c(=O)n1Cc1ccc(-c2ccccc2S(=O)(=O)NC(=O)c2oc3ccccc3c2C)cc1 | 130 | 0.43
20 | CCCCc1nn(-c2ccccc2C(F)(F)F)c(=O)n1Cc1ccc(-c2ccccc2S(=O)(=O)NC(=O)c2ccc(Br)o2)cc1 | 170 | 0.4
21 | CCCCc1nn(-c2ccccc2C(F)(F)F)c(=O)n1Cc1ccc(-c2ccccc2S(=O)(=O)NS(=O)(=O)C(C)C)cc1 | 3600 | 0.16
22 | CCCCc1nn(-c2ccccc2C(F)(F)F)c(=O)n1Cc1ccc(-c2ccccc2S(=O)(=O)NC(=O)c2ccc(Cl)s2)cc1 | 260 | 1.3
23 | CCCCc1nn(-c2ccccc2C(F)(F)F)c(=O)n1Cc1ccc(-c2ccccc2S(=O)(=O)NC(=O)C(c2ccccc2)c2ccccc2)cc1 | 320 | 2.8
24 | CC1CC1Cc1nn(-c2ccccc2C(F)(F)F)c(=O)n1Cc1ccc(-c2ccccc2S(=O)(=O)NC(=O)c2ccccc2)cc1 (stereo not drawn) | 500 | 5.8
25 | CCCCc1nn(-c2ccccc2C(F)(F)F)c(=O)n1Cc1ccc(-c2ccccc2S(=O)(=O)NC(=O)c2ccoc2C)cc1 | 110 | 3
26 | CCCCc1nn(-c2ccccc2C(F)(F)F)c(=O)n1Cc1ccc(-c2ccccc2S(=O)(=O)NC(=O)c2ccc(F)cc2)cc1 | 500 | 0.68
27 | CCCCc1nn(-c2c(Cl)cccc2Cl)c(=O)n1Cc1ccc(-c2ccccc2S(=O)(=O)NC(=O)c2ccccc2)cc1 | 500 | 2.6

Row | Structure (SMILES) | IC50 [1] [nM] | IC50 [2] [nM]
28 | CCCCc1nn(-c2ccccc2C(F)(F)F)c(=O)n1Cc1ccc(-c2ccccc2S(=O)(=O)NC(=O)C2(C)CC2)cc1 | 76 | 0.8
29 | CCCCc1nn(-c2ccccc2C(F)(F)F)c(=O)n1Cc1ccc(-c2ccccc2S(=O)(=O)NC(=O)c2sccc2C)cc1 | 80 | 0.81
30 | CCCCc1nn(-c2ccccc2Cl)c(=O)n1Cc1ccc(-c2ccccc2S(=O)(=O)NC(=O)C(F)(F)F)cc1 | 450 | –
31 | CCCCc1nn(-c2ccccc2C(F)(F)F)c(=O)n1Cc1ccc(-c2ccccc2S(=O)(=O)NC(=O)C2CCCCC2)cc1 | 160 | 0.15
32 | CCCCc1nn(-c2ccccc2C(F)(F)F)c(=O)n1Cc1ccc(-c2ccccc2S(=O)(=O)NC(=O)c2cccn2C)cc1 | 500 | 1.6
33 | CCCCc1nn(-c2ccccc2C(F)(F)F)c(=O)n1Cc1ccc(-c2ccccc2S(=O)(=O)NC(=O)C(C)(C)C)cc1 | 160 | 1.3
34 | CCCCc1nn(-c2ccccc2C(F)(F)F)c(=O)n1Cc1ccc(-c2ccccc2S(=O)(=O)NC(=O)C2CCCCCC2)cc1 | 270 | 0.3
35 | CCCCc1nn(-c2ccccc2C(F)(F)F)c(=O)n1Cc1ccc(-c2ccccc2S(=O)(=O)NC(=O)C2CCC2)cc1 | 100 | 0.84
36 | CCCCc1nn(-c2ccccc2C(F)(F)F)c(=O)n1Cc1ccc(-c2ccccc2S(=O)(=O)NC(=O)c2ccccc2C(F)(F)F)cc1 | 220 | 0.27
37 | CCCCc1nn(-c2ccccc2C(F)(F)F)c(=O)n1Cc1ccc(-c2ccccc2S(=O)(=O)NC(=O)c2ccccc2Cc2ccccc2)cc1 | 190 | 0.82
38 | CCCCc1nn(-c2ccccc2C(F)(F)F)c(=O)n1Cc1ccc(-c2ccccc2S(=O)(=O)NC(=O)c2cccc(C(F)(F)F)c2)cc1 | 580 | 3.3
39 | CCCCc1nn(C(C)C)c(=O)n1Cc1ccc(-c2ccccc2S(=O)(=O)NC(=O)c2ccccc2)cc1 | 4600 | 7
40 | CCCCc1nn(-c2ccccc2C(F)(F)F)c(=O)n1Cc1ccc(-c2ccccc2S(=O)(=O)NC(=O)c2ccccc2-c2ccccc2)cc1 | 330 | 0.6
41 | CCCCc1nn(-c2ccccc2C(F)(F)F)c(=O)n1Cc1ccc(-c2ccccc2S(=O)(=O)NC(=O)c2oc(C)cc2C)cc1 | 55 | 0.22
42 | CCCCc1nn(-c2ccccc2Cl)c(=O)n1Cc1ccc(-c2ccccc2S(=O)(=O)NC(=O)c2ccccc2)cc1 | 590 | 1.4
43 | CCCCc1nn(-c2ccccc2C(F)(F)F)c(=O)n1Cc1ccc(-c2ccccc2S(=O)(=O)NC(=O)CCCC(=O)O)cc1 | 1500 | 5.5
44 | CCCCc1nn(-c2ccccc2C(F)(F)F)c(=O)n1Cc1ccc(-c2ccccc2S(=O)(=O)NC(=O)C(F)(F)F)cc1 | 400 | 0.8
45 | CCCCc1nn(-c2ccccc2C(F)(F)F)c(=O)n1Cc1ccc(-c2ccccc2S(=O)(=O)NC#N)cc1 | > 1000 | 4.7
46 | CCCCc1nn(-c2ccccc2C(F)(F)F)c(=O)n1Cc1ccc(-c2ccccc2S(=O)(=O)NC(=O)CCCCCN)cc1 | 100 | 1.3
47 | CCCCc1nn(-c2ccccc2C(F)(F)F)c(=O)n1Cc1ccc(-c2ccccc2S(=O)(=O)NC(=O)c2cc(C)oc2C(F)(F)F)cc1 | 60 | 0.17
48 | CCCCc1nn(-c2ccccc2C(F)(F)F)c(=O)n1Cc1ccc(-c2ccccc2S(=O)(=O)NC(=O)CCC2CCCC2)cc1 | 720 | 1.2
49 | CCCCc1nn(-c2ccccc2C(F)(F)F)c(=O)n1Cc1ccc(-c2ccccc2S(=O)(=O)NC(=O)c2cccnc2Cl)cc1 | 520 | 1
50 | CCCCc1nn(-c2ccccc2C(F)(F)F)c(=O)n1Cc1ccc(-c2ccccc2S(=O)(=O)NC(=O)c2ccccc2OC)cc1 | 72 | 0.41
51 | CCCCc1nn(-c2ccccc2C(F)(F)F)c(=O)n1Cc1ccc(-c2ccccc2S(=O)(=O)NC(=O)C2(C)SCCS2)cc1 | 80 | 0.22
52 | CCCCc1nn(-c2ccccc2C(F)(F)F)c(=O)n1Cc1ccc(-c2ccccc2S(=O)(=O)NC(=O)c2ccccc2F)cc1 | 53 | 0.13
53 | CCCCc1nn(-c2ccccc2C(F)(F)F)c(=O)n1Cc1ccc(-c2ccccc2S(=O)(=O)Nc2nc3ccccc3o2)cc1 | 700 | 5.2
54 | CCCCc1nn(-c2ccccc2C(F)(F)F)c(=O)n1Cc1ccc(-c2ccccc2NS(=O)(=O)C(F)(F)F)cc1 | 5500 | 1.8
